Data published in ChEMBL document CHEMBL3407438, “Discovery of potent, orally bioavailable, small-molecule inhibitors of WNT signaling from a cell-based pathway screen” (J Med Chem, 2015).
Active and inactive are the calls of the source. The rule behind the calls is not given here.

Key:
COLO 205 = assay: Effect on TCF4 level in human COLO205-F1756 clone 4 cells harboring APC mutant and TCF/LEF responsive element at 350 nM by immunoblotting; assay type: functional, cell-based
[1] = AUC in Wistar rat at 0.2 mg/kg, iv; assay type: ADME, organism-based; design: dose 0.2 mg/kg, route intravenous; conditions: plasma
Summary of the method: (§1)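 Male Wistar rats (n = 6) received cassette dosing, either iv bolus at 0.2 mg/kg or oral gavage at 0.5 mg/kg per compound, in DMSO/PEG 200/water. Plasma levels were measured by UPLC–MS/MS.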

[2] = Volume of distribution at steady state in Wistar rat at 0.2 mg/kg, iv; assay type: ADME, organism-based; design: dose 0.2 mg/kg, route intravenous; conditions: in vivo, read-out: Vdss; summary of the method: as §1
[3] = Clearance in NMRI mouse at 0.2 mg/kg, iv; assay type: ADME, organism-based; design: dose 0.2 mg/kg, route intravenous; conditions: in vivo
Summary of the method: (§2)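 Female NMRI mice (n = 5) given a single iv bolus (0.2 mg/kg per compound) or oral gavage (0.5 mg/kg per compound) as a cassette, in DMSO/PEG 200/water. Serial retro-orbital blood was drawn under isoflurane from 3 animals per route at 0.1 (iv), 0.25 (po), 0.5, 1, 2, 4 and 6 h. Plasma was quantified by LC–MS/MS.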

[4] = Antitumor activity against human COLO205-F1756 clone 4 cells harboring APC mutant xenografted in CrTac:NCr-Foxn1nu mouse assessed as reduction in tumor weight at 70 mg/kg, po bid for 9 days relative to control; assay type: functional, COLO 205; design: scale not given: the % may be the effect or the level left
Summary of the method: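 Female athymic nude mice were implanted sc in the flank with 3 million COLO205-F1756 clone 4 cells. At about 100 mm3, groups of n = 8 were gavaged at 70 mg/kg bid or with vehicle (10% DMSO, 5% Tween 20 in saline). Luminescent flux was imaged after sc D-luciferin 2 and 6 h post final dose, then tumours were excised and weighed. Mann–Whitney U test.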

[5] = molecular target: T1, Poly [ADP-ribose] polymerase tankyrase-1 (Homo sapiens, UniProt O95271); assay: Inhibition of GST-tagged TNKS1 (1023 to 1327 aa) (unknown origin) after 90 mins by HTRF assay
T1 sequence (O95271 whole entry): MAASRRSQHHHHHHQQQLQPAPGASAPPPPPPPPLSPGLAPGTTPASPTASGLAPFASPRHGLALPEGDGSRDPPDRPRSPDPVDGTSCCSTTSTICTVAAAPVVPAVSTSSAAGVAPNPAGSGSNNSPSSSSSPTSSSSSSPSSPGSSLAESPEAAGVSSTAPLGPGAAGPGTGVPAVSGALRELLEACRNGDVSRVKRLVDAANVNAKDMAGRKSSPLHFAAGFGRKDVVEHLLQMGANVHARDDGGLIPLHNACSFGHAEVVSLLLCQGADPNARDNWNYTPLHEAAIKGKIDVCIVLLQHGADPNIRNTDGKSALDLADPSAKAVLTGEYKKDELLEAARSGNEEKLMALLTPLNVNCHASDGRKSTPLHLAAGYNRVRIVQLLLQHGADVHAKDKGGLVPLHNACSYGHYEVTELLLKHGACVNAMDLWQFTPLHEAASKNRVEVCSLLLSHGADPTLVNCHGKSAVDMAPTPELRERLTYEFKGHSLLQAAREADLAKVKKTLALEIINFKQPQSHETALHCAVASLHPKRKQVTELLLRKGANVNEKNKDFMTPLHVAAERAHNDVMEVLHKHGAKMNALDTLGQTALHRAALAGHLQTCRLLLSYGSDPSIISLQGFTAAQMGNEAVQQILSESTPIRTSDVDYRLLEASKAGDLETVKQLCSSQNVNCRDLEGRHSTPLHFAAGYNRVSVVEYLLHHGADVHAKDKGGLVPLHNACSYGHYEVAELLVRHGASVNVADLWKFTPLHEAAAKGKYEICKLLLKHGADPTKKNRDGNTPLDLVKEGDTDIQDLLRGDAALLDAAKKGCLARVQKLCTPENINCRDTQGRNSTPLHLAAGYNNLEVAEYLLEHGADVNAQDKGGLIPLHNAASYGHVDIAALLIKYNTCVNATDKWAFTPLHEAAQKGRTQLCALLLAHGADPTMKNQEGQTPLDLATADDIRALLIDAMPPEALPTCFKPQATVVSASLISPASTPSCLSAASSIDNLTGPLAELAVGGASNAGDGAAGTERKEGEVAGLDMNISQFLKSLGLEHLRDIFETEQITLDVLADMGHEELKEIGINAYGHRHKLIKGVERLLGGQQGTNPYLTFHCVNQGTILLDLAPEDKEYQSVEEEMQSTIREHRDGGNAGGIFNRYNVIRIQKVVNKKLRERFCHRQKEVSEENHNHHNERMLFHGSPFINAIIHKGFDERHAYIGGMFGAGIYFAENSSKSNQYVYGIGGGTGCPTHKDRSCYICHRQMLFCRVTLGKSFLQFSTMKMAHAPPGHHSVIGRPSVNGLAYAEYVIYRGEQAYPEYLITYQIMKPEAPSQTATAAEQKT

[6] = Tmax in Wistar rat at 0.2 mg/kg, iv; assay type: ADME, organism-based; design: dose 0.2 mg/kg, route intravenous; conditions: in vivo; summary of the method: as §1
Cytochrome P450 3A4 = Cytochrome P450 3A4 (Homo sapiens, UniProt P08684); assay: Inhibition of CYP3A4 (unknown origin); assay type: ADME; conditions: human
Chain of Cytochrome P450 3A4 (P08684 whole entry): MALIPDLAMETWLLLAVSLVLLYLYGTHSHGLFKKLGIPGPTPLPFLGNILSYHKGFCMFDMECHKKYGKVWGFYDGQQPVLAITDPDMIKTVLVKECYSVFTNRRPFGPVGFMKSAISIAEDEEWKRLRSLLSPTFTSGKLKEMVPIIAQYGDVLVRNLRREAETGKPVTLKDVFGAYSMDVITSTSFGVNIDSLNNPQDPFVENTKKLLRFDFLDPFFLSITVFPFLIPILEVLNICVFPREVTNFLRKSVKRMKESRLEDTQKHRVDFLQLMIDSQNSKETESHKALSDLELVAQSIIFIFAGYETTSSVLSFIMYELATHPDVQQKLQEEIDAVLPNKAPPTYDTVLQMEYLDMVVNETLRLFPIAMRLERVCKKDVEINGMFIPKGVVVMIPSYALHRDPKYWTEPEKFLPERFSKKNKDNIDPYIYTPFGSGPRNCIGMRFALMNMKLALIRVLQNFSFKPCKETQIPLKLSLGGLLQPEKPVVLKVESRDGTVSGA

[7] = Tmax in Wistar rat at 0.5 mg/kg, po; assay type: ADME, organism-based; design: dose 0.5 mg/kg, route oral; conditions: in vivo; summary of the method: as §1
[8] = Tmax in NMRI mouse at 0.2 mg/kg, iv; assay type: ADME, organism-based; design: dose 0.2 mg/kg, route intravenous; conditions: in vivo; summary of the method: as §2
Cytochrome P450 2C8 = molecular target: T2, Cytochrome P450 2C8 (Homo sapiens, UniProt P10632); assay: Inhibition of CYP2C8 (unknown origin); assay type: ADME
T2 sequence (P10632 whole entry): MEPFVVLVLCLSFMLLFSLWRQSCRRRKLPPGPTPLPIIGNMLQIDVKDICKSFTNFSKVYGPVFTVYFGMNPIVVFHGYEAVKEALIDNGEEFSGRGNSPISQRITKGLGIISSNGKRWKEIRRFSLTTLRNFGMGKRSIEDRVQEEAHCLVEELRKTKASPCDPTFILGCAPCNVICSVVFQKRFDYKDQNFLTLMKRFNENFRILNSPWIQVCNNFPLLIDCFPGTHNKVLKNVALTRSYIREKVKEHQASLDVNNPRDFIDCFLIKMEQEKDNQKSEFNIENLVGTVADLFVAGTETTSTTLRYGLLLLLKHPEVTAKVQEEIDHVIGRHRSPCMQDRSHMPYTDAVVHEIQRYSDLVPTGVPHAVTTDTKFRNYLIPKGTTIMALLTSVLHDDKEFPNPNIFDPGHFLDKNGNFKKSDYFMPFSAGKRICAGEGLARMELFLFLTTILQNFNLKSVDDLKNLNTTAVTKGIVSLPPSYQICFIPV

Cn1cc(-c2ccc(-c3cncc(Cl)c3N3CCC4(CCNC4=O)CC3)cc2)cn1
Activity (COLO 205): inactive | AUC [1]: 0.13 µg·h/mL | Vd [2]: 1.8 L/kg | clearance [3]: 1.86 L/h/kg | Activity [4]: 37.5% | IC50 [5]: > 10 µM | Tmax [6]: 6 min | inhibition (INH) (Cytochrome P450 3A4): Not Active | Tmax [7]: 15 min | Tmax [8]: 6 min | inhibition (INH) (Cytochrome P450 2C8): Not Active
